What is called inhibition is the drop in the measured response relative to a control, in per cent.

3 molecules from ChEMBL document CHEMBL3045713, “The fungicidal terpenoids and essential oil from Litsea cubeba in Tibet” (Molecules, 2010) can be followed below.

Common to all, as to assay type: functional
Test [1] relates to Fusarium oxysporum. Put plainly: Fungicidal activity against Fusarium oxysporum assessed as inhibition of mycelium growth at 272 uM at 25 +/- 0.5 degC. Put shortly: (§1)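 Mycelium growth rate test. Test sample dissolved in acetone and mixed into potato dextrose agar at the stated concentration, then fungal mycelial cakes were placed on the plates. Acetone served as blank and carbendazim as positive control. Plates were incubated at 25 ± 0.5 °C until the blank grew completely. Colony diameters were then measured, and inhibitory ratio was calculated against the blank mean. Three replicates were run.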

In test [2] the test system is Verticillium dahliae. Put plainly: Fungicidal activity against Verticillium dahliae assessed as inhibition of mycelium growth at 272 uM at 25 +/- 0.5 degC. Put shortly:
as §1

For test [3], the system named is Alternaria alternata. Put plainly: Fungicidal activity against Alternaria alternata assessed as inhibition of mycelium growth at 272 uM at 25 +/- 0.5 degC. In a few lines:
as §1

Test [4] has as its system Alternaria mali. In words: Fungicidal activity against Alternaria mali assessed as inhibition of mycelium growth at 272 uM at 25 +/- 0.5 degC. Put shortly: as §1
The subject of test [5] is Pseudocercospora musae. In words: Fungicidal activity against Pseudocercospora musae assessed as inhibition of mycelium growth at 272 uM at 25 +/- 0.5 degC. Put shortly: as §1
Test [6] has as its system Colletotrichum lindemuthianum. Put plainly: Fungicidal activity against Colletotrichum lindemuthianum assessed as inhibition of mycelium growth at 272 uM at 25 +/- 0.5 degC. Put shortly: as §1
Test [7] has as its system Thanatephorus cucumeris. Put plainly: Fungicidal activity against Thanatephorus cucumeris assessed as inhibition of mycelium growth at 272 uM at 25 +/- 0.5 degC. Put shortly:
as §1

In test [8] the test system is Fusarium graminearum. Put plainly: Fungicidal activity against Fusarium graminearum assessed as inhibition of mycelium growth at 272 uM at 25 +/- 0.5 degC. Put shortly:
as §1

The test system of test [9] is Botrytis cinerea. Put plainly: Fungicidal activity against Botryotinia fuckeliana assessed as inhibition of mycelium growth at 272 uM at 25 +/- 0.5 degC. Put shortly:
as §1

Test [10] relates to Colletotrichum gloeosporioides. Put plainly: Fungicidal activity against Colletotrichum gloeosporioides assessed as inhibition of mycelium growth at 272 uM at 25 +/- 0.5 degC. In a few lines: as §1
In test [11] the test system is Phytophthora infestans. Put plainly: Fungicidal activity against Phytophthora infestans assessed as inhibition of mycelium growth at 272 uM at 25 +/- 0.5 degC. In a few lines: as §1
The subject of test [12] is Sclerotinia sclerotiorum. In words: Fungicidal activity against Sclerotinia sclerotiorum assessed as inhibition of mycelium growth at 272 uM at 25 +/- 0.5 degC. In a few lines: as §1
Test [13] deals with Fusarium verticillioides. In words: Fungicidal activity against Fusarium verticillioides assessed as inhibition of mycelium growth at 272 uM at 25 +/- 0.5 degC. Put shortly: as §1
For test [14], the system named is Alternaria mali. In words: Fungicidal activity against Alternaria mali assessed as inhibition of mycelium growth at 52 uM at 25 +/- 0.5 degC. In a few lines: as §1
The test system of test [15] is Fusarium oxysporum. In words: Fungicidal activity against Fusarium oxysporum assessed as inhibition of mycelium growth at 52 uM at 25 +/- 0.5 degC. Put shortly: as §1
Test [16] relates to Sclerotinia sclerotiorum. Put plainly: Fungicidal activity against Sclerotinia sclerotiorum assessed as inhibition of mycelium growth at 52 uM at 25 +/- 0.5 degC. Put shortly:
as §1

Test [17] relates to Thanatephorus cucumeris. Put plainly: Fungicidal activity against Thanatephorus cucumeris assessed as inhibition of mycelium growth at 52 uM at 25 +/- 0.5 degC. Put shortly: as §1
Test [18] concerns Phytophthora infestans. Put plainly: Fungicidal activity against Phytophthora infestans assessed as inhibition of mycelium growth at 52 uM at 25 +/- 0.5 degC. In a few lines:
as §1

The subject of test [19] is Fusarium verticillioides. In words: Fungicidal activity against Fusarium verticillioides assessed as inhibition of mycelium growth at 52 uM at 25 +/- 0.5 degC. In a few lines: as §1
Test [20] concerns Botrytis cinerea. In words: Fungicidal activity against Botryotinia fuckeliana assessed as inhibition of mycelium growth at 52 uM at 25 +/- 0.5 degC. Put shortly: as §1
In test [21] the test system is Colletotrichum gloeosporioides. In words: Fungicidal activity against Colletotrichum gloeosporioides assessed as inhibition of mycelium growth at 52 uM at 25 +/- 0.5 degC. Put shortly: as §1
Test [22] concerns Fusarium graminearum. In words: Fungicidal activity against Fusarium graminearum assessed as inhibition of mycelium growth at 52 uM at 25 +/- 0.5 degC. Put shortly: as §1
In test [23] the test system is Sclerotinia sclerotiorum. In words: Fungicidal activity against Sclerotinia sclerotiorum assessed as inhibition of mycelium growth at 588 uM at 25 +/- 0.5 degC. Put shortly: as §1
Test [24] concerns Botryosphaeria berengeriana. In words: Fungicidal activity against Botryosphaeria berengeriana assessed as inhibition of mycelium growth at 588 uM at 25 +/- 0.5 degC. In a few lines: as §1
The subject of test [25] is Alternaria alternata. Put plainly: Fungicidal activity against Alternaria alternata assessed as inhibition of mycelium growth at 588 uM at 25 +/- 0.5 degC. In a few lines:
as §1

Test [26] has as its system Fusarium oxysporum. In words: Fungicidal activity against Fusarium oxysporum assessed as inhibition of mycelium growth at 588 uM at 25 +/- 0.5 degC. Put shortly: as §1
Test [27] deals with Thanatephorus cucumeris. In words: Fungicidal activity against Thanatephorus cucumeris assessed as inhibition of mycelium growth at 588 uM at 25 +/- 0.5 degC. In a few lines: as §1
Test [28] deals with Pseudocercospora musae. Put plainly: Fungicidal activity against Pseudocercospora musae assessed as inhibition of mycelium growth at 588 uM at 25 +/- 0.5 degC. In a few lines: as §1
Test [29] deals with Colletotrichum gloeosporioides. Put plainly: Fungicidal activity against Colletotrichum gloeosporioides assessed as inhibition of mycelium growth at 588 uM at 25 +/- 0.5 degC. Put shortly:
as §1

Regarding `CC1=CC(=O)O[C@@H](C(C)(C)O)CC1`, the inhibition at 272 µM was 53.5% in test [1]; 66.6% in test [2]; 70.9% in test [3]; 66% in test [4]; 65.5% in [5]; 62.3% in [6]. Also, the inhibition at 272 µM was 80.2% in test [7]; 73.8% in [8]; 72% in test [9]; 71.1% in test [10]; 66.4% in [11]; 81.8% in [12]. Also, the inhibition at 272 µM in test [13] was 55.6%.
`COC(=O)Nc1nc2ccccc2[nH]1` [CARBENDAZIM]: the inhibition at 52 µM in test [14], in test [15], in test [16], in test [17], in test [18] and in test [19] was 100% in each case. Besides, the inhibition at 52 µM in test [20], in test [21] and in [22] was 100% in each case.
With `C/C(=C\C=C\C(C)(C)O)C(=O)O` [LITSEACUBEBIC ACID], the inhibition at 588 µM in test [23] is 86.7%; in test [24] it was 59.2%; in test [25], 57.8%; in test [26], 56.7%; in test [27], 76.8%; in [28] it was 78.9%. Moreover, in test [29], the inhibition at 588 µM worked out at 71.2%.
